According to ChEMBL document CHEMBL5058577, “EUbOPEN Chemogenomics Library 2 (Multiplex)” (2022):

Test system: HEK-293T
Assay: Multiplex assay against HEK293T
Assay type: toxicity, cell-based
Settings: human
How it was run: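 Live cells carried four stains from seeding: Hoechst33342, BioTracker Green Microtubule Cytoskeleton Dye, MitoTracker Red and Annexin V Alexa Fluor 680. They were imaged on a CQ1 microscope at 37°C and 5% CO2 after compound addition. Using CellPathfinder machine-learning gating, cells were split into Hoechst high-intensity objects or normal cells, normal cells into healthy, pyknosed or fragmented nuclei, and pyknosed cells into mitotic or apoptotic; tubulin, mitochondrial-mass and membrane-permeability phenotypes are per cents of healthy-nucleus cells.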

[1] = 12 h, 1 µM, compound concentration 1 uM, replicate 1
[2] = 12 h, 1 µM, compound concentration 1 uM, replicate 2
[3] = 12 h, 10 µM, compound concentration 10 uM, replicate 1
[4] = 12 h, 10 µM, compound concentration 10 uM, replicate 2
[5] = 24 h, 1 µM, compound concentration 1 uM, replicate 1
[6] = 24 h, 1 µM, compound concentration 1 uM, replicate 2
[7] = 24 h, 10 µM, compound concentration 10 uM, replicate 1
[8] = 24 h, 10 µM, compound concentration 10 uM, replicate 2
[9] = 48 h, 1 µM, compound concentration 1 uM, replicate 1
[10] = 48 h, 1 µM, compound concentration 1 uM, replicate 2
[11] = 48 h, 10 µM, compound concentration 10 uM, replicate 1
[12] = 48 h, 10 µM, compound concentration 10 uM, replicate 2

For `CC(C)(C)c1cc(NC(=O)Nc2ccc(-c3cn4c(n3)sc3cc(OCCN5CCOCC5)ccc34)cc2)no1` [QUIZARTINIB], the “Population Apoptotic (%)” value [1] was 27%, the “Population Fragmented Nuclei (%)” value [1] was 5% and the “Population Healthy Nuclei (%)” value [1] was 83%. For the same compound, the “Population Hoechst High Intensity Objects (%)” value [1] was 10%, the “Population Membrane Permeable-Phenotype (%)” value [1] was 0% and the “Population Mitochondria Different-Phenotype (%)” value [1] was 40%. For the same compound, the “Population Mitotic Cells (%)” value [1] was 72%, the “Population Normal (%)” value [1] was 89% and the “Population Pyknosed Nuclei (%)” value [1] was 11%. The “Population Tubulin-Different-Phenotype (%)” value [1] was 35%, the “Total Cell Count” value [1] was 377 and the “Population Apoptotic (%)” value [2] was 34%. The “Population Healthy Nuclei (%)” value [2] was 80%, the “Population Hoechst High Intensity Objects (%)” value [2] was 6% and the “Population Mitochondria Different-Phenotype (%)” value [2] was 58%. For the same compound, the “Population Mitotic Cells (%)” value [2] was 65%, the “Population Normal (%)” value [2] was 93% and the “Population Pyknosed Nuclei (%)” value [2] was 14%. The “Population Tubulin-Different-Phenotype (%)” value [2] was 26%, the “Total Cell Count” value [2] was 345 and the “Population Apoptotic (%)” value [3] was 53%. For the same compound, the “Population Fragmented Nuclei (%)” value [3] was 7%, the “Population Healthy Nuclei (%)” value [3] was 71% and the “Population Hoechst High Intensity Objects (%)” value [3] was 23%. For the same compound, the “Population Membrane Permeable-Phenotype (%)” value [3] was 0%, the “Population Mitochondria Different-Phenotype (%)” value [3] was 78% and the “Population Mitotic Cells (%)” value [3] was 46%. For the same compound, the “Population Normal (%)” value [3] was 76%, the “Population Pyknosed Nuclei (%)” value [3] was 21% and the “Population Tubulin-Different-Phenotype (%)” value [3] was 68%. The “Total Cell Count” value [3] was 324, the “Population Apoptotic (%)” value [4] was 73% and the “Population Hoechst High Intensity Objects (%)” value [4] was 12%. For the same compound, the “Population Mitochondria Different-Phenotype (%)” value [4] was 81%, the “Population Mitotic Cells (%)” value [4] was 26% and the “Population Normal (%)” value [4] was 87%. The “Population Tubulin-Different-Phenotype (%)” value [4] was 63%, the “Total Cell Count” value [4] was 293 and the “Population Apoptotic (%)” value [5] was 41%. For the same compound, the “Population Fragmented Nuclei (%)” value [5] was 7%, the “Population Healthy Nuclei (%)” value [5] was 84% and the “Population Hoechst High Intensity Objects (%)” value [5] was 6%. The “Population Membrane Permeable-Phenotype (%)” value [5] was 0%, the “Population Mitochondria Different-Phenotype (%)” value [5] was 26% and the “Population Mitotic Cells (%)” value [5] was 58%. For the same compound, the “Population Normal (%)” value [5] was 93%, the “Population Pyknosed Nuclei (%)” value [5] was 7% and the “Population Tubulin-Different-Phenotype (%)” value [5] was 21%. The “Total Cell Count” value [5] was 491, the “Population Apoptotic (%)” value [6] was 38% and the “Population Fragmented Nuclei (%)” value [6] was 5%. The “Population Hoechst High Intensity Objects (%)” value [6] was 4%, the “Population Mitochondria Different-Phenotype (%)” value [6] was 40% and the “Population Mitotic Cells (%)” value [6] was 61%. For the same compound, the “Population Normal (%)” value [6] was 95%, the “Population Pyknosed Nuclei (%)” value [6] was 10% and the “Population Tubulin-Different-Phenotype (%)” value [6] was 17%. The “Total Cell Count” value [6] was 440, the “Population Apoptotic (%)” value [7] was 62% and the “Population Fragmented Nuclei (%)” value [7] was 8%. The “Population Healthy Nuclei (%)” value [7] was 79%, the “Population Hoechst High Intensity Objects (%)” value [7] was 16% and the “Population Membrane Permeable-Phenotype (%)” value [7] was 0%. The “Population Mitochondria Different-Phenotype (%)” value [7] was 63%, the “Population Mitotic Cells (%)” value [7] was 37% and the “Population Normal (%)” value [7] was 83%. The “Population Pyknosed Nuclei (%)” value [7] was 12%, the “Population Tubulin-Different-Phenotype (%)” value [7] was 57% and the “Total Cell Count” value [7] was 413. For the same compound, the “Population Apoptotic (%)” value [8] was 69%, the “Population Fragmented Nuclei (%)” value [8] was 9% and the “Population Healthy Nuclei (%)” value [8] was 78%. The “Population Hoechst High Intensity Objects (%)” value [8] was 9%, the “Population Mitochondria Different-Phenotype (%)” value [8] was 75% and the “Population Mitotic Cells (%)” value [8] was 30%. The “Population Normal (%)” value [8] was 90%, the “Population Pyknosed Nuclei (%)” value [8] was 11% and the “Population Tubulin-Different-Phenotype (%)” value [8] was 50%. The “Total Cell Count” value [8] was 321, the “Population Apoptotic (%)” value [9] was 21% and the “Population Fragmented Nuclei (%)” value [9] was 12%. For the same compound, the “Population Healthy Nuclei (%)” value [9] was 80%, the “Population Hoechst High Intensity Objects (%)” value [9] was 3% and the “Population Membrane Permeable-Phenotype (%)” value [9] was 2%. For the same compound, the “Population Mitochondria Different-Phenotype (%)” value [9] was 11%, the “Population Mitotic Cells (%)” value [9] was 78% and the “Population Normal (%)” value [9] was 96%. The “Population Pyknosed Nuclei (%)” value [9] was 6%, the “Population Tubulin-Different-Phenotype (%)” value [9] was 15% and the “Total Cell Count” value [9] was 851. The “Population Fragmented Nuclei (%)” value [10] was 10%, the “Population Healthy Nuclei (%)” value [10] was 82% and the “Population Hoechst High Intensity Objects (%)” value [10] was 2%. For the same compound, the “Population Membrane Permeable-Phenotype (%)” value [10] was 0%, the “Population Mitochondria Different-Phenotype (%)” value [10] was 24% and the “Population Normal (%)” value [10] was 97%. For the same compound, the “Population Tubulin-Different-Phenotype (%)” value [10] was 18%, the “Total Cell Count” value [10] was 566 and the “Population Apoptotic (%)” value [11] was 57%. The “Population Fragmented Nuclei (%)” value [11] was 9%, the “Population Healthy Nuclei (%)” value [11] was 77% and the “Population Hoechst High Intensity Objects (%)” value [11] was 9%. The “Population Membrane Permeable-Phenotype (%)” value [11] was 1%, the “Population Mitochondria Different-Phenotype (%)” value [11] was 40% and the “Population Mitotic Cells (%)” value [11] was 42%. The “Population Normal (%)” value [11] was 90%, the “Population Pyknosed Nuclei (%)” value [11] was 12% and the “Population Tubulin-Different-Phenotype (%)” value [11] was 35%. For the same compound, the “Total Cell Count” value [11] was 583, the “Population Apoptotic (%)” value [12] was 58% and the “Population Fragmented Nuclei (%)” value [12] was 11%. The “Population Healthy Nuclei (%)” value [12] was 73%, the “Population Hoechst High Intensity Objects (%)” value [12] was 12% and the “Population Membrane Permeable-Phenotype (%)” value [12] was 0%. For the same compound, the “Population Mitochondria Different-Phenotype (%)” value [12] was 59%, the “Population Mitotic Cells (%)” value [12] was 41% and the “Population Normal (%)” value [12] was 87%. The “Population Pyknosed Nuclei (%)” value [12] was 14%, the “Population Tubulin-Different-Phenotype (%)” value [12] was 37% and the “Total Cell Count” value [12] was 392.
